The labels stand for the following.
B1: tRNA (parent)
chain: GUUCCGUUGGCGUAAUGGUAACGCGUCUCCCUCCUAAGGAGAAGACUGCGGGUUCGAGUCCCGUACGGAACG

This sample holds only a part of the variants without activity. Bounds are passed on as bounds.

In this series the parent is B1. Put plainly: yeast fitness relative to wild type (ratio to wild type); higher = fitter; tRNA-Arg(CCU), competitive growth, 37 C, YPD. In a few lines: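 Genotype frequency changes were the basis for Darwinian fitness relative to wild type. The frequencies came from 100-nucleotide paired-end sequencing of gene amplicons from the start population and each end population of pooled yeast strains with tRNA-Arg(CCU) gene variants at the native locus. Competition ran in YPD at 37°C for 24 hours in six replicates, genotypes needed ≥ 100 starting reads, and estimates < 0.5 were set to 0.5.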
Consider U19C C31U G58A, for which the yeast fitness was 0.715.
Consider A20C A21G A70C, for which the yeast fitness turned out to be 0.803.
U19C C30G C33G U53A: the yeast fitness is ≤ 0.5.
With U19C C24G A36G A37U U47A the figure was ≤ 0.5; with U19C C22U, 0.895.
With U19C U28C the figure was 0.992; with U19G A20U G58C, 0.716; with U19C C66U A69C, 0.685.
Consider U19G U28C A37G C66U A69U, for which the yeast fitness came out at 0.524.
Turning to U19C G41A, the yeast fitness was found to be 0.899.
The value for U19G C27G C34A A42U was ≤ 0.5; that for U19C C31U G56A G67A was 0.601; that for U19C C24A G58A C66U was ≤ 0.5.
Turning to U19C U26A, the yeast fitness was 0.945.
In the case of U19G C55G, the yeast fitness worked out at 0.651.
For the variant U19G C29U A40C, the yeast fitness turned out to be 0.52.
With U19C U53C U54A the figure was ≤ 0.5; with A20C A21U C33G A57C, ≤ 0.5; with U19G C30A A45U G56A G58C A69U, ≤ 0.5.
For U19C A42U G68C, the yeast fitness is ≤ 0.5.
With U19G C30A A43U the figure was 0.601.
With U19C U32G the figure was 0.655; with U19G A42U C46U, 0.569; with U19C U53C G56A, 0.622.
As for U19C A40C U53A, the yeast fitness turned out to be 0.532.
Regarding U19C C22U G50A U64C, the yeast fitness is ≤ 0.5.
Regarding U19C G51A, the yeast fitness was 0.681.
With U19G U35C A43U A65G G68A, the yeast fitness is ≤ 0.5.
Regarding U19C U26A C46U, the yeast fitness was 0.901.
For U19C G41C A65G, the yeast fitness came to 0.663.
As for U19C G44C, the yeast fitness was 1.
The value for U19C G68A was 0.878; that for A20C A21G G56C C66U was ≤ 0.5.
With U19C U26A G67C the figure was 0.57; with U19G A20C U26C G41A C62G, ≤ 0.5.
With U19G G41C A43U the figure was 0.512.
Regarding U19C C24A, the yeast fitness is 0.601.
With U19C C24G the figure was 0.621; with U19C C33U G41C, 0.583.
The value for A20C A21G C24U was 0.647.
As for U19C U53A, the yeast fitness worked out at 0.689.
In the case of U19C C60A G68C, the yeast fitness is ≤ 0.5.
As to U19G C29U A40C C60G C62A A65G, the yeast fitness was 0.525.
For U19G C22U C30U C31U A40U G67A, the yeast fitness is ≤ 0.5.
Take U19C C27A G50C: the yeast fitness amounted to 0.577.
Regarding U19C U32C U64A, the yeast fitness was 0.501.
With U19C G25A A37U C62A U64C the figure was ≤ 0.5; with U19G C34U G68C, 0.591.
U19G U59C A69C: the yeast fitness came out at 0.658.
With U19G C49U U54C C62A the figure was ≤ 0.5.
With U19C A70G, the yeast fitness was 0.982.
For the variant U19C A37C G63A, the yeast fitness is ≤ 0.5.
With U19C G25C A37G the figure was 0.6; with U19G G41U, 0.691; with U19G G41C, 0.622.
With U19G C22U C31U A40U C55G A65C the figure was ≤ 0.5; with U19C G48C A69C, 1.03; with U19C C24U C49A U54C C60G, ≤ 0.5.
The value for U19G A21U C33A C49A was ≤ 0.5.
Consider U19C A45U C46U A57U, for which the yeast fitness is ≤ 0.5.
For U19G C29A, the yeast fitness was 0.56.
The value for U19C C55U U59C C61G was ≤ 0.5; that for U19G G56A G67U was ≤ 0.5; that for U19C A21U C49U was 0.966.
U19G A65G A70C: the yeast fitness is 0.733.
With U19C U28A C55G, the yeast fitness was ≤ 0.5.
Turning to U19C C55G, the yeast fitness was 0.676.
With U19C C55U the figure was 0.807; with U19G C49U C60A C66G, ≤ 0.5; with A20C A21G U64G, 0.558.
The value for U19C C24U C61U was 0.787; that for U19C A57G A70U was 0.601; that for U19G C33U C34U was ≤ 0.5.
As to U19C G67C, the yeast fitness was 0.931.
As for U19C G67A, the yeast fitness was 1.
With U19C G67U the figure was 1.07.
With U19C C31A C66U the figure was 0.555; with A20C A21U C27G A42U A70G, ≤ 0.5; with U19C C29G C31A, ≤ 0.5.
With U19C A36C G41C C66A, the yeast fitness was ≤ 0.5.
U19G U26C C29G A57U A69U A70C: the yeast fitness was ≤ 0.5.
With U19G C30A A45U G58C A69U, the yeast fitness was ≤ 0.5.
With U19G G48A C49A the figure was 0.574; with U19C C30G A40C G51A C61A, 0.696.
Turning to U19C C33G A36U G44A, the yeast fitness is ≤ 0.5.
In the case of U19C G25C C29A G52A, the yeast fitness is ≤ 0.5.
The value for U19C C55U C61G was 0.596; that for U19C A57C C61A was ≤ 0.5; that for U19C G23A A37C was ≤ 0.5.
The value for U19C A37G C49A was ≤ 0.5; that for A20C A21G C24U U26C was ≤ 0.5; that for A20C A21G C46U C60G was ≤ 0.5.
The value for A20C A21U C27G A42U was ≤ 0.5; that for U19G A40G C49A was ≤ 0.5; that for U19G G44A was 0.953.
For U19C C22G A70U, the yeast fitness was found to be 0.743.
With U19C C22U C61A A70G the figure was ≤ 0.5; with U19C C24U U32C A37C A45G A57C, 0.638.
With U19C C24G U35A, the yeast fitness worked out at 0.804.
With U19C C30U G56A A69C the figure was ≤ 0.5; with U19C A43C, 0.907.
With U19C A43U the figure was 1.03.
With U19C A43G, the yeast fitness turned out to be 1.07.
The value for U19G U47C was 0.972.
Turning to U19C A37G A65U, the yeast fitness stood at 0.58.
Regarding U19C A36U, the yeast fitness amounted to 0.566.
With U19C C29U A42C A57G, the yeast fitness is 0.541.
Consider U19C C34U C49A G56C C62A A65C, for which the yeast fitness is ≤ 0.5.
The value for U19C C34U G52A U59A was 0.669; that for U19C A43U C49U C62U was 0.573.
The value for U19G A70G was 0.847.
The value for U19C G25C G51C C60U was ≤ 0.5; that for U19C C31U G56A was 0.954; that for U19C C22G G63C G68U was ≤ 0.5.
For the variant U19C G52C, the yeast fitness is 0.562.
The value for U19C G52A was 0.78.
The value for U19G C29U A40C A65G was ≤ 0.5; that for U19C A57G G58C was 0.609.
With U19C A43U A69U the figure was 1.09; with U19C A37G G56C, ≤ 0.5; with A20C A21G A45U, 0.91.
Regarding U19C C31A A37G G50U C62G, the yeast fitness was ≤ 0.5.
On to U19G C31A G39C C62G G68A, for which the yeast fitness was ≤ 0.5.
The value for U19G A20U G67A was 0.743.
With U19C G52C U64A the figure was ≤ 0.5; with U19C A21C C33U C61A A70C, ≤ 0.5.
The value for U19C A21U A43C C49U was 0.547; that for U19C G23C C29G A43U G50A A65C was ≤ 0.5; that for U19C G50C was 0.613.
With U19G C22U A70G, the yeast fitness came out at 0.624.
With U19C A57U the figure was 0.658.
As to U19C C22U G67A, the yeast fitness was 0.772.
The value for U19G A36C was 0.529.
The value for U19G U32C was 1.04.
The value for U19G U32A was 0.735.
For the variant U19G C66A, the yeast fitness is 0.53.
Turning to U19G C66U, the yeast fitness was determined as 0.831.
With U19C C27G A65U G68U the figure was ≤ 0.5.
With U19C C29G C33G G41C C66U the figure was ≤ 0.5; with U19C A21C G39C C61U, ≤ 0.5.
The value for U19C C22G C24A G39C A45C U47C was 0.721.
Turning to U19C U47A, the yeast fitness worked out at 0.896.
Take U19C U47C: the yeast fitness came out at 0.905.
Turning to U19C C29G U47A, the yeast fitness is ≤ 0.5.
For the variant U19C A37C, the yeast fitness stood at 0.658.
As for U19C A37G, the yeast fitness turned out to be 0.784.
Regarding U19C A37U, the yeast fitness amounted to 1.08.
As to U19G G50A G51C C55G C61U, the yeast fitness was ≤ 0.5.
The value for U19C A40U C55U A65G was ≤ 0.5.
With U19G G38C A70U the figure was 0.501; with U19G A57G A70U, 0.731; with U19C G41C A70U, 0.671.
For the variant U19C C31A A36C G44A A57U, the yeast fitness is ≤ 0.5.
With U19C C24U C55U A57C the figure was ≤ 0.5; with U19C G38C G44C C46A G68C, ≤ 0.5; with U19C A21U C31U A42G A43U, 0.929.
Regarding A20C A21G G23A C66A, the yeast fitness is ≤ 0.5.
Regarding U19G A43C C49U U53C C55G, the yeast fitness was ≤ 0.5.
With U19G U59A A69U, the yeast fitness was ≤ 0.5.
In the case of U19C C22U C55A C66U, the yeast fitness is ≤ 0.5.
The value for U19C C24U A69C was 0.789; that for U19G U32G U53G was ≤ 0.5.
With U19G U32C G52A G58C the figure was ≤ 0.5; with U19C C46U, 1.06.
The value for U19C C46A was 0.978; that for U19C C46G was 0.943.
Turning to U19G C27U A37G U47C, the yeast fitness was ≤ 0.5.

Values taken from the RNAGym collection of RNA variant scans (doi:10.1126/science.aae0568).
